Laboratory results from ChEMBL document CHEMBL4000256, “Light-Regulated NO Release as a Novel Strategy To Overcome Doxorubicin Multidrug Resistance” (ACS Med Chem Lett, 2017).
Active and inactive are the calls of the source. No cut-off for these calls is given here.

What was measured:
H9c2 [1] = test: Dark toxicity against rat H9c2 cells at 5 uM measured after 20 mins co-incubated with doxorubicin by spectrophotometric method; assay type: cell-based; settings: h9c2, 20 min
How it was run: (§1)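 Cells (M14 melanoma, human fibroblasts or rat H9c2 cardiomyocytes) kept 20 min at room temperature in PBS in the dark, with 5 μM compound, given alone or with equimolar 5 μM doxorubicin. Cytotoxicity read as extracellular LDH release. Triplicate measurements, n = 3.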

[2] = target: T1, ATP-binding cassette sub-family C member 4 (Homo sapiens, UniProt O15439); test: Inhibition of MRP4 in 7 mW/cm'2 irradiated human M14 cells assessed as reduction in ATPase activity at 5 uM measured after 20 mins in presence of doxorubicin by immunoblotting
T1 sequence (O15439 whole entry): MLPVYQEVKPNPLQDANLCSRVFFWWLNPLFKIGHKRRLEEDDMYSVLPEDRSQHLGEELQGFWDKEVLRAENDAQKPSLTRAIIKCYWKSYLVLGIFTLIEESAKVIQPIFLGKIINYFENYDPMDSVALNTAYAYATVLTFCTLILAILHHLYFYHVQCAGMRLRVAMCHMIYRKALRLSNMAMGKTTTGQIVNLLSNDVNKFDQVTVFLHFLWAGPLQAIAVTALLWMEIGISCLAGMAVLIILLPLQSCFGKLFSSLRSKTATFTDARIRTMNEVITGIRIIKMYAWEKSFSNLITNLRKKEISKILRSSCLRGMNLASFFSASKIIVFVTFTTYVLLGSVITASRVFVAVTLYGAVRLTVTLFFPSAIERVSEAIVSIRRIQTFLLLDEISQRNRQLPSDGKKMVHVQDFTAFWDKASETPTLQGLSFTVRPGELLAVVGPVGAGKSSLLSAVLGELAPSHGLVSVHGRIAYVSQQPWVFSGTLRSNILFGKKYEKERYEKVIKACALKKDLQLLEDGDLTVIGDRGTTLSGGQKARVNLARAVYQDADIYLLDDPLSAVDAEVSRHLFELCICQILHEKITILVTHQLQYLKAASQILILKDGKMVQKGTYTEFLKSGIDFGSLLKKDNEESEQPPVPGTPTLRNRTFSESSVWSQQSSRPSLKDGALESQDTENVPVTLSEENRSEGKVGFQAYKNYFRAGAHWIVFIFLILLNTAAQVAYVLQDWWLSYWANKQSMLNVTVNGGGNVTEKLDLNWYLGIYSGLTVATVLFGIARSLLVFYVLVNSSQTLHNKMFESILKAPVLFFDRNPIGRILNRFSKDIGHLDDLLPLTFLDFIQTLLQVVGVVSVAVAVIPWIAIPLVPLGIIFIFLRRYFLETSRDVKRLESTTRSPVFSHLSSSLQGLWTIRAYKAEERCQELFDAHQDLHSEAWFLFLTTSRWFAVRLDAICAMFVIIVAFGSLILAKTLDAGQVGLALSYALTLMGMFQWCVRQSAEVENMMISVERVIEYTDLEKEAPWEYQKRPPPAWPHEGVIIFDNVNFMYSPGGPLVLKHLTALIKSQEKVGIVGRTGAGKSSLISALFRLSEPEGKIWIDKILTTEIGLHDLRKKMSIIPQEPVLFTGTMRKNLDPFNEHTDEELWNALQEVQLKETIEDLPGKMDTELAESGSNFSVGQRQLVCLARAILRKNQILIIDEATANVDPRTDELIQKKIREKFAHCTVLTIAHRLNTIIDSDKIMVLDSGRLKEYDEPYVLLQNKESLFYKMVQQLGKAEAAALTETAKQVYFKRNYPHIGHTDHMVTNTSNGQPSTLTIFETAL
How it was run: (§2)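 M14 melanoma cells held 20 min at room temperature in PBS under 400 nm light (7 mW/cm2) with 5 μM compound, alone or with equimolar doxorubicin. Transporter ATPase activity then measured; n = 3.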

Homo sapiens = species on record: Homo sapiens; test: Inhibition of Pgp in 7 mW/cm'2 irradiated human M14 cells assessed as reduction in ATPase activity at 5 uM measured after 20 mins in presence of doxorubicin by immunoblotting; how it was run: as §2
Fibroblast [3] = test: Cytotoxicity against 7 mW/cm'2 irradiated human fibroblasts at 5 uM coadministered with DOX measured after 20 mins by spectrophotometric method; assay type: cell-based
How it was run: (§3)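 Cells (M14 melanoma, human fibroblasts or rat H9c2 cardiomyocytes) kept 20 min at room temperature in PBS under 400 nm light (7 mW/cm2), alone or with 5 μM compound, given alone or with equimolar 5 μM doxorubicin. Damage read as extracellular LDH release. Triplicate measurements, n = 3.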

M14 = test: Cytotoxicity against 7 mW/cm'2 irradiated human M14 cells assessed as increase in LDH release at 5 uM measured after 20 mins by spectrophotometric method; assay type: functional, cell-based; how it was run: as §3
Fibroblast [4] = test: Dark toxicity against human fibroblasts at 5 uM measured after 20 mins co-incubated with doxorubicin by spectrophotometric method; assay type: cell-based; how it was run: as §1
H9c2 [5] = test: Cytotoxicity against 7 mW/cm'2 irradiated rat H9c2 cells at 5 uM coadministered with DOX measured after 20 mins by spectrophotometric method; assay type: cell-based; settings: h9c2, 20 min; how it was run: as §3
Bos taurus = species on record: Bos taurus; test: Binding affinity to calf thymus duplex DNA at 10 uM by fluorescence spectroscopic method
[6] = Stability in pH 7.4 PBS irradiated with 7 mW/cm2 light assessed as bleaching in NOP1 band at 10 uM up to 60 mins in presence of calf thymus DNA by absorption spectrum method; assay type: physicochemical; settings: buffer, pH 7.4, 1 h
How it was run: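 Absorption spectra recorded after 0, 30, 40, 50 and 60 min irradiation at λexc 405 nm. Solution at 10 μM with 18 μM ct-DNA in PBS (pH 7.4, 10 mM, 3% DMSO).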

[7] = Half life in DMEM medium; assay type: physicochemical
[8] = Stability of the compound in PBS with 3% DMSO; assay type: physicochemical; settings: buffer

SMILES | Activity (H9c2 [1]) | inhibition (INH) [2] | inhibition (Homo sapiens) | Activity (Fibroblast [3]) | Activity (M14) | Activity (Fibroblast [4]) | Activity (H9c2 [5]) | Activity (Bos taurus) | Stability [6] | half-life [7] | Stability [8]
NCCCNc1ccc([N+](=O)[O-])c(C(F)(F)F)c1 | Non-Toxic | Active | Active | Non-Toxic | inactive | Non-Toxic | Non-Toxic |  |  |  | 
COc1cccc2c1C(=O)c1c(O)c3c(c(O)c1C2=O)C[C@@](O)(C(=O)COC(=O)c1ccc(C(=O)NCCCNc2ccc([N+](=O)[O-])c(C(F)(F)F)c2)cc1)C[C@@H]3O[C@H]1C[C@H](N)[C@H](O)[C@H](C)O1.Cl |  |  |  |  |  |  |  | Active | Stable | > 24 h | Stable
